Calls of active or inactive are those of the source. The calls are words filed in the database; no cut-off is given here.
Tests used:
[1] = Dissociation constant, pKa of the compound; format: physicochemical
[2] = Competitive inhibition of HSV-1 pyrimidine deoxythymidine kinase using 2-[14C]deoxythymidine as substrate; set-up: species or system Human alphaherpesvirus 1
How it was run: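 HSV-1 encoded pyrimidine deoxyribonucleoside kinase, purified from LMTK⁻ cells. Assay at 37 °C in 50 mM Tris pH 7.8 with 3 mM ATP·Mg²⁺, 0.3 mg/mL BSA, 0.3 mM 2-mercaptoethanol and 2% glycerol. Substrate was varied [2-¹⁴C]deoxythymidine plus analogue. Reaction was started with enzyme; aliquots were taken over time and phosphorylated product measured. Ki came from double-reciprocal plots.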

Enterococcus faecium [3] = test: Antimicrobial activity against Streptococcus faecium after 15 to 17 hrs by turbidity assay; format: functional; conditions: read-out: ED50 (the source's name)
How it was run: (§1)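 S. faecium (ATCC 8043), washed and resuspended in saline to 100 Klett units, then diluted 10-fold as inoculum. Test compound was added to basal medium with deoxythymidine (7 μM final) or folic acid (4.53 nM final). Incubation was 15-17 h at 37 °C. Growth was taken as the turbidity change before versus after incubation, read on a Klett colorimeter with a red filter (640-700 nm).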

[4] = Retention time of the compound by liquid chromatography; format: physicochemical
How it was run: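 Reverse-phase HPLC with a methanol-water gradient, separating uronic acids from the parent pyrimidine bases and nucleosides.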

Enterococcus faecium [5] = test: Antimicrobial activity against Streptococcus faecium assessed as concentration required for maximum growth inhibition after 15 to 17 hrs by turbidity assay; format: functional; how it was run: as §1
CCRF S-180 [6] = test: Cytotoxicity against mouse S180 cells at 400 uM after 18 to 42 hrs relative to control; format: functional
Enterococcus faecium [7] = test: Antimicrobial activity against Streptococcus faecium assessed as growth inhibition at 400 uM after 15 to 17 hrs by turbidity assay in presence of 7 uM deoxythymidine; format: functional; how it was run: as §1
[8] = Antiviral activity against HSV1 CL101 infected in African green monkey Vero cells assessed as inhibition of plaque formation at 400 uM after 40 hrs relative to control; format: functional, Herpes simplex virus (type 1 / strain CL101); conditions: Human alphaherpesvirus 1, Vero
Enterococcus faecium [9] = test: Antimicrobial activity against Streptococcus faecium assessed as growth inhibition at 400 uM after 15 to 17 hrs by turbidity assay in presence of 4.53 nM folic acid; format: functional; how it was run: as §1
[10] = Antiviral activity against HSV1 CL101 infected in African green monkey Vero cells assessed as inhibition of plaque formation at 200 uM after 40 hrs relative to control; format: functional, Herpes simplex virus (type 1 / strain CL101); conditions: Human alphaherpesvirus 1, Vero
CCRF S-180 [11] = test: Cytotoxicity against mouse S180 cells at 5 uM after 18 to 42 hrs relative to control; format: functional
[12] = Antiviral activity against HSV1 CL101 infected in African green monkey Vero cells assessed as inhibition of plaque formation at 50 uM after 40 hrs relative to control; format: functional, Herpes simplex virus (type 1 / strain CL101); conditions: Human alphaherpesvirus 1, Vero
Lacticaseibacillus casei = test: Inhibition of Lactobacillus casei deoxythymidylate synthetase at 250 uM
L1210 = test: Inhibition of deoxythymidylate synthetase in mouse L1210 cells at 250 uM; format: cell-based
[13] = Antiviral activity against HSV1 CL101 infected in African green monkey Vero cells assessed as inhibition of plaque formation at 0.1 uM after 40 hrs relative to control; format: functional, Herpes simplex virus (type 1 / strain CL101); conditions: Human alphaherpesvirus 1, Vero
CCRF S-180 [14] = test: Cytotoxicity against mouse S180 cells at 0.001 uM after 18 to 42 hrs relative to control; format: functional
[15] = Antiviral activity against HSV1 CL101 infected in African green monkey Vero cells assessed as inhibition of plaque formation at 40 uM after 40 hrs relative to control; format: functional, Herpes simplex virus (type 1 / strain CL101); conditions: Human alphaherpesvirus 1, Vero
[16] = Antiviral activity against HSV1 CL101 infected in African green monkey Vero cells assessed as inhibition of plaque formation at 10 uM after 40 hrs relative to control; format: functional, Herpes simplex virus (type 1 / strain CL101); conditions: Human alphaherpesvirus 1, Vero

`O=c1ccn([C@H]2C[C@H](O)[C@@H](CO)O2)c(=O)[nH]1` [DEOXYURIDINE] gave a pKa [1] of 9.3, a Ki [2] of 9.5 µM and an EC50 (Enterococcus faecium [3]) of 37 µM.

For `O=c1[nH]cc(Br)c(=O)[nH]1` [5-BROMOURACIL], the Retention_time [4] was 7.69 min.

With `NC(=O)[C@H]1O[C@@H](n2ccc(O)nc2=O)C[C@@H]1O` (stereo in doubt; 19) [listing 1 of 2 here] the Activity (Enterococcus faecium [5]) was 600 µM, the inhibition at 400 µM (CCRF S-180 [6]) was 0% and the “inhibition (INH)” value (Enterococcus faecium [7]) was 71%. The inhibition at 400 µM [8] was 0%, the “inhibition (INH)” value (Enterococcus faecium [9]) was 22% and the EC50 (Enterococcus faecium [3]) was 200 µM.

Compound `Nc1ccn([C@@H]2O[C@H](CO)[C@@H](O)[C@@H]2O)c(=O)n1` [CYTARABINE] has an inhibition at 200 µM [10] of 91%, an inhibition at 5 µM (CCRF S-180 [11]) of 98% and a Retention_time [4] of 2.07 min.

`CC(=O)O[C@H]1C[C@H](n2cc(I)c(=O)[nH]c2=O)O[C@@H]1C#N` gave a Ki [2] of 18 µM.

`Nc1nc(=O)n([C@H]2C[C@H](O)[C@@H](C(=O)O)O2)cc1Br` showed a Retention_time [4] of 3.05 min.

With `CC(=O)O[C@H]1C[C@H](n2cc(Br)c(=O)[nH]c2=O)O[C@@H]1C(N)=O` the Ki [2] was 192 µM.

Compound `CC(=O)O[C@H]1C[C@H](n2cc(I)c(=O)[nH]c2=O)O[C@@H]1C(N)=O` has a Ki [2] of 20 µM.

In the case of `CC(=O)O[C@H]1C[C@H](n2cc(F)c(=O)[nH]c2=O)O[C@@H]1C(N)=O`, the Ki [2] is reported as 960 µM.

Work on `Cc1cn([C@H]2C[C@H](O)[C@@H](C(N)=O)O2)c(=O)[nH]c1=O` yielded a Ki [2] of 1.6 µM.

For `COC(=O)[C@H]1O[C@@H](n2cc(C)c(=O)[nH]c2=O)C[C@@H]1O`, the Ki [2] was 4 µM.

With `O=c1[nH]c(=O)n([C@H]2C[C@H](O)[C@@H](CO)O2)cc1I` [IDOXURIDINE] the “inhibition (INH)” value (Enterococcus faecium [7]) was 12%, the “inhibition (INH)” value (Enterococcus faecium [9]) was 71% and the inhibition at 50 µM [12] was 99.7%. The Retention_time [4] was 14.41 min and the Ki [2] was 0.2 µM.

For `N#C[C@H]1O[C@@H](n2cc(I)c(O)nc2=O)C[C@@H]1O`, the inhibition at 400 µM (CCRF S-180 [6]) was 0%, the “inhibition (INH)” value (Enterococcus faecium [7]) was 0% and the inhibition at 400 µM [8] was 74%. The “inhibition (INH)” value (Enterococcus faecium [9]) was 14% and the Ki [2] was 1.3 µM.

With `NC(=O)[C@H]1O[C@@H](n2cc(F)c(=O)[nH]c2=O)C[C@@H]1O` the inhibition (Lacticaseibacillus casei) was “inactive”, the Ki [2] was 18 µM and the inhibition (L1210) was “inactive”.

`Nc1nc(=O)n([C@H]2C[C@H](O)[C@@H](CO)O2)cc1I` [IBACITABINE] gave a Retention_time [4] of 19.87 min.

`N#C[C@H]1O[C@@H](n2cc(Br)c(=O)[nH]c2=O)C[C@@H]1O` gave a Ki [2] of 1.8 µM.

`Nc1nc(=O)n([C@H]2C[C@H](O)[C@@H](CO)O2)cc1Br` gave a Retention_time [4] of 16.53 min.

In the case of `O=c1[nH]c(=O)n([C@H]2C[C@H](O)[C@@H](CO)O2)cc1F` [FLOXURIDINE], the inhibition at 0.1 µM [13] is reported as 88%, the “inhibition (INH)” value (Enterococcus faecium [7]) is reported as 96% and the “inhibition (INH)” value (Enterococcus faecium [9]) is reported as 95%. It also gave a Retention_time [4] of 7.93 min, a Ki [2] of 1.5 µM and an inhibition at 0.001 µM (CCRF S-180 [14]) of 95%.

`O=c1[nH]cc(I)c(=O)[nH]1` gave a Retention_time [4] of 8.85 min.

For `O=C(O)[C@H]1O[C@@H](n2cc(F)c(=O)[nH]c2=O)C[C@@H]1O` [RIBOFURANURONIC ACID], the inhibition (Lacticaseibacillus casei) was “inactive” and the inhibition (L1210) was “inactive”.

With `COC(=O)[C@H]1O[C@@H](n2cc(I)c(=O)[nH]c2=O)C[C@@H]1O` the Ki [2] was 1.5 µM.

For `COC(=O)[C@H]1O[C@@H](n2cc(F)c(O)nc2=O)C[C@@H]1O`, the inhibition at 400 µM (CCRF S-180 [6]) was 32%, the “inhibition (INH)” value (Enterococcus faecium [7]) was 0% and the inhibition (Lacticaseibacillus casei) was “inactive”. The inhibition at 400 µM [8] was 0%, the “inhibition (INH)” value (Enterococcus faecium [9]) was 0% and the Ki [2] was 410 µM. The inhibition (L1210) was “inactive”.

Work on `O=C(O)[C@H]1O[C@@H](n2cc(Br)c(O)nc2=O)C[C@@H]1O` yielded a Retention_time [4] of 2.56 min and a Ki [2] of 2.7 µM.

`Nc1nc(=O)n([C@H]2C[C@H](O)[C@@H](C(=O)O)O2)cc1I` showed a Retention_time [4] of 3.35 min.

For `N#C[C@H]1O[C@@H](n2cc(F)c(=O)[nH]c2=O)C[C@@H]1O`, the inhibition (Lacticaseibacillus casei) was “inactive”, the Ki [2] was 75 µM and the inhibition (L1210) was “inactive”.

Work on `CC(=O)O[C@H]1C[C@H](n2cc(C)c(=O)[nH]c2=O)O[C@@H]1CO` yielded a Ki [2] of 58 µM.

Compound `Cc1cn([C@H]2C[C@H](O)[C@@H](C(=O)O)O2)c(=O)[nH]c1=O` [5'-CARBOXY THYMIDINE] has a Ki [2] of 5.4 µM.

For `O=c1[nH]c(=O)n([C@H]2C[C@H](O)[C@@H](CF)O2)cc1I`, the Ki [2] was 1.5 µM.

For `O=C(O)[C@H]1O[C@@H](n2ccc(=O)[nH]c2=O)C[C@@H]1O`, the Ki [2] was 500 µM.

`O=C(O)[C@H]1O[C@@H](n2cc(I)c(O)nc2=O)C[C@@H]1O` showed a Retention_time [4] of 2.97 min and a Ki [2] of 4.2 µM.

With `O=c1[nH]cc(F)c(=O)[nH]1` [FLUOROURACIL] the Retention_time [4] was 5.29 min.

For `NC(=O)[C@H]1O[C@@H](n2ccc(O)nc2=O)C[C@@H]1O` (stereo in doubt; 19) [listing 2 of 2 here], the inhibition (Lacticaseibacillus casei) was “inactive” and the inhibition (L1210) was “inactive”.

With `NC(=O)[C@H]1O[C@@H](n2cc(Br)c(O)nc2=O)C[C@@H]1O` the inhibition at 400 µM (CCRF S-180 [6]) was 0%, the “inhibition (INH)” value (Enterococcus faecium [7]) was 0% and the inhibition at 400 µM [8] was 92%. For the same compound, the “inhibition (INH)” value (Enterococcus faecium [9]) was 0%, the inhibition at 40 µM [15] was 42% and the Ki [2] was 0.8 µM.

`Nc1ccn([C@H]2C[C@H](O)[C@@H](CO)O2)c(=O)n1` [DOXECITINE] showed an EC50 (Enterococcus faecium [3]) of 50 µM.

In the case of `COC(=O)[C@H]1O[C@@H](n2ccc(=O)[nH]c2=O)C[C@@H]1O`, the Ki [2] is reported as 500 µM.

`NC(=O)[C@H]1O[C@@H](n2ccc(O)nc2=O)C[C@@H]1O` (stereo in doubt) showed an Activity (Enterococcus faecium [5]) of 600 µM and a Ki [2] of 310 µM.

Work on `COC(=O)[C@H]1O[C@@H](n2cc(Br)c(=O)[nH]c2=O)C[C@@H]1O` yielded a Ki [2] of 2.9 µM.

In the case of `Nc1ccn([C@@H]2O[C@H](C(=O)O)[C@@H](O)[C@@H]2O)c(=O)n1`, the inhibition at 400 µM (CCRF S-180 [6]) is reported as 76%, the “inhibition (INH)” value (Enterococcus faecium [7]) is reported as 0% and the inhibition at 400 µM [8] is reported as 0%. The “inhibition (INH)” value (Enterococcus faecium [9]) was 0% and the Retention_time [4] was 2.56 min.

For `NC(=O)[C@H]1O[C@@H](n2cc(I)c(O)nc2=O)C[C@@H]1O`, the inhibition at 400 µM (CCRF S-180 [6]) was 0%, the “inhibition (INH)” value (Enterococcus faecium [7]) was 0% and the inhibition at 400 µM [8] was 96%. The “inhibition (INH)” value (Enterococcus faecium [9]) was 28%, the inhibition at 40 µM [15] was 78% and the Ki [2] was 1 µM.

For `Cc1cn([C@H]2C[C@H](O)[C@@H](CO)O2)c(=O)[nH]c1=O` [DOXRIBTIMINE], the pKa [1] was 9.8 and the EC50 (Enterococcus faecium [3]) was 11 µM.

With `CC(=O)O[C@H]1C[C@H](n2cc(Br)c(=O)[nH]c2=O)O[C@@H]1C#N` the Ki [2] was 28 µM.

With `O=c1[nH]c(=O)n([C@H]2C[C@H](O)[C@@H](CO)O2)cc1Br` [BROXURIDINE] the “inhibition (INH)” value (Enterococcus faecium [7]) was 76%, the “inhibition (INH)” value (Enterococcus faecium [9]) was 91% and the Retention_time [4] was 12.16 min. For the same compound, the Ki [2] was 0.2 µM and the inhibition at 10 µM [16] was 99.6%.
